From ChEMBL document CHEMBL4513216, “Probing the Open Global Health Chemical Diversity Library for Multistage-Active Starting Points for Next-Generation Antimalarials” (ACS Infect Dis, 2020)

Experiment: Toxicity liver stage against HepG2, at 10uM
Type: cell-based
Set-up: test concentration 10 uM, cell line HepG2-A16-CD81EGFP
Details: human, HepG2-A16-CD81EGFP cells; read-out: INHIBITION
Method in brief: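 Uninfected HepG2-A16-CD81EGFP cells, 3 × 10^3 per well, 1536-well, plated on prespotted compound at 10 μM final, parasite-free screening media added to match infected plates; puromycin 10 μM positive, DMSO 0.5% negative; run in parallel with 48 h PbLuc assay at 37 °C, 5% CO2; viability by CellTiter-Glo luminescence, normalized to controls.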

SMILES | cytotoxicity at 10 µM
CN(C)c1ncc(-c2cc(C(=O)NCCO)n(CC3CC3)c2)cn1 | -3.53%
O=C(Nc1cccnc1)[C@@H]1CCO[C@@H]2CCN(Cc3cccnc3)C[C@@H]21 | 4.78%
O=C(c1ccco1)N1CC[C@H]2[C@H]1CC(=O)N2c1cccnc1 | -95.8%
CCNC(=O)[C@@H]1C[C@@H](NC(=O)c2cnc[nH]c2=O)CN1Cc1ccsc1 | -6.94%
CCc1ccccc1OC1CN(C(=O)c2cccs2)C1 | 13.7%
Cc1nc2c(C#N)cnn2c(C)c1CCC(=O)N(C)C1CC1 | -47.2%
CN(Cc1cccc(F)c1)C(=O)c1cc2c([nH]c1=O)CCCC2=O | -7.45%
Cc1cc(=O)[nH]c(=O)n1-c1ccccc1Br | 7.89%
COC(=O)CC(c1ccc(O)c(Cl)c1)c1oc(C)cc(=O)c1O (stereo not drawn) | -8.59%
CCc1nnc2n1CC(CNCc1nnc(C(C)(C)C)o1)CC2 (stereo not drawn) | 3.18%
O=C(c1ccn[nH]1)N1CCCC(n2cncn2)C1 (stereo not drawn) | 1.56%
O=C(c1ccco1)N1CCC[C@]2(C[C@H](Oc3ncccc3F)CO2)C1 | 2.49%
CCOc1cc(CNc2cc(-c3nc(C)no3)ccn2)ccc1OC | 1.74%
Cc1ccc(S(=O)(=O)NC[C@H]2OC[C@@H](NCc3cccnc3)[C@@H]2O)cc1 | 1.32%
Cn1cc(Br)c(=O)c(NS(=O)(=O)c2ccc3c(c2)CCC3)c1 | -3.47%
O=C(NC1CCN(CC2CC2)C1)c1ccc(C(=O)c2cc[nH]c2)cc1 (stereo not drawn) | -6.14%
COc1ccc(-c2cc(C3=NC(=CN4CCN(C)CC4)NO3)[nH]n2)cc1 | -17.8%
Cc1ccc(-c2nc(CN3CCn4c(nnc4C4CC4)C3)no2)cc1 | -1.99%
CN(C)C1CCN(Cc2cnc(S(C)(=O)=O)n2CC2CCCCC2)C1 (stereo not drawn) | 0.83%
CS(=O)(=O)CCCOc1cccc(-n2ccnc2)c1 | 5.13%
COc1ccc(OCCc2sc(C3(O)CCCNCC3)nc2C)cc1 (stereo not drawn) | -14.9%
c1cc(-c2nnn3c2COC(CNCc2nccs2)C3)ccn1 (stereo not drawn) | 1.94%

SMILES | cytotoxicity at 10 µM
CCc1nc(CNC2CCN(S(C)(=O)=O)CC2)cs1 | 0.684%
Cc1cc(C(=O)N[C@H](C)c2onc(C)c2C(=O)O)c(C)o1 | 3.82%
OCCN1CCC(CNCCOCC(F)(F)F)CC1 | -0.903%
Cc1nnc(CN(Cc2cccc(Cl)c2)C(C)C)o1 | 1.69%
CCOc1cc(NC(=O)N2CCC(c3nnc[nH]3)CC2)ccc1C | 14.5%
O=C(CCc1ccccc1F)N1CCCC(OCc2cccnc2)C1 (stereo not drawn) | -5.44%
c1ccc(OCCN2CCN(c3ncnc4[nH]ccc34)CC2)cc1 | 8.64%
CN1CCC(N2CC[C@H](c3nc4ccc(C(F)(F)F)cc4[nH]3)C2)CC1 | -10.2%
Cc1cccnc1CN1CCN(CC(=O)N(C)C)[C@@H]2CS(=O)(=O)C[C@@H]21 | -2.33%
COc1ccc2[nH]cc(C(=O)N3C[C@@H](O)[C@H](N4CCCC4)C3)c2c1 | 2.35%
CCN(Cc1cnn(CC)c1)C(=O)Cn1c(=O)ccc2ccccc21 | 2.37%
O=C(Nc1ccc(Cl)cn1)c1cncc(C2CCNCC2)n1 | -13.5%
CN1CCCN(C(C(=O)O)c2ccc3c(c2)OCO3)CC1 (stereo not drawn) | 1.83%
Cc1cc(C)n(CCC2CC(=O)Nc3cc4[nH]ncc4cc32)n1 (stereo not drawn) | -6.17%
COc1nc2c(cc1C(=O)N(C)Cc1[nH]nc3c1CCC3)CCC2 | -1.77%
Cc1noc([C@H]2COC[C@H]3CN(C(=O)Cc4ccc(F)cc4)C[C@H]32)n1 | -21.1%
CCCc1n[nH]cc1C(=O)N1CCCC(c2nccn2CC2CC2)C1 (stereo not drawn) | 1.1%
COc1ccccc1CC(=O)NC1CCCc2cn[nH]c21 (stereo not drawn) | 17.1%
O=C(O)CCCNC(=O)N1CCc2c([nH]c3ccc(Cl)cc23)C1 | 8.13%
CCN(CC)C(=O)Nc1cc2c(cc1SC)OCCO2 | -7.87%
O=C(c1cc(-c2cccs2)cs1)N1CCSCC1 | 10.4%
CC(C(=O)Nc1ccc2ccccc2c1)N1CCC(n2ccnc2)CC1 (stereo not drawn) | -4%

SMILES | cytotoxicity at 10 µM
Cc1noc(C)c1CN1CCO[C@H]2CN(Cc3nccn3C)C[C@H]21 | 2.64%
O=C(CC1CC1)N(Cc1cccnc1)CC1CCN(C2CCCC2)CC1 | 5.95%
c1coc(CN2CCc3ncnc(C4CCOC4)c3CC2)c1 (stereo not drawn) | 10.2%
c1ccc(OCCCN2CCN(c3ccc4nncn4n3)CC2)cc1 | -0.421%
Cc1ncsc1C(=O)N1CCc2[nH]nc(-c3ccc4c(c3)OCO4)c2C1 | -141%
COc1ccc(CN2CC[C@@H](N)[C@@H](OC)C2)cc1Cn1cncn1 | -3.7%
CC(=O)c1cccc(OCCCC(=O)N(C)Cc2ccccn2)c1 | -24.4%
CCc1ccc(C2CCCN2C(=O)CNC(=O)CCC(C)C)o1 (stereo not drawn) | -10.2%
Fc1cnc(N2CCN(Cc3ccc(-c4cc[nH]n4)o3)CC2)nc1 | -6%
Cc1nc(CCC(N)=O)cc(C2CCCCN2S(C)(=O)=O)n1 (stereo not drawn) | -13%
Cc1cc(CN(C2CC2)C(C)C(C)C)no1 (stereo not drawn) | 0.519%
COCCN(Cc1ccoc1)S(=O)(=O)c1cccc(C(F)(F)F)c1 | 3.17%
CC1CCN(CCCNC(=O)NC(C)c2nncn2C)CC1 (stereo not drawn) | -11.6%
O=C(c1cccc(S(=O)(=O)NCCCc2ncc[nH]2)c1)N1CCOCC1 | -11.4%
CN(Cc1ccco1)Cc1ccccc1CNC(=O)c1cnc[nH]1 | 2.6%
CS(=O)(=O)c1nccn1Cc1ccc(F)cc1Cl | -4.99%
c1cnc(N2C[C@H]3CCN(CCN4CCCC4)C[C@H]3C2)cn1 | -114%
Cc1nccn1CC1CCN(C(=O)c2cccs2)CC1 | -14.2%
Fc1cccc(Cl)c1CNCCOc1ccccn1 | -11.4%
CCc1noc(-c2ccc(SCC(=O)O)nc2)n1 | -10.9%
COc1ccc(O)c(C(=O)NCC2CCCN(C3CCOCC3)C2)c1 (stereo not drawn) | -3.23%
CN(C)Cc1cc(=O)n2c(n1)CN(C(=O)Cc1cccs1)CCC2 | -2.8%

SMILES | cytotoxicity at 10 µM
CNC(=O)c1cc2c(nc1NCC(C)C)CCN(S(=O)(=O)N(C)C)CC2 | -151%
Cc1nc(CN2CCC3(CCN(c4ncc(F)cn4)C3)C2=O)cs1 (stereo not drawn) | 3.61%
Cc1cccnc1CN1CCN(C(=O)[C@@]23CNC[C@@H]2CN(C)C3)CC1 | 2.3%
CC1CCC(NC(=O)CNC2(c3ccc(Br)cc3)CCOCC2)CC1 (stereo not drawn) | 3.46%
CCOCc1ncn2c1CN(C(=O)Nc1cccc(F)c1)CC2 | 1.03%
Cc1nc2cc(OCc3nc(C(=O)NC(CO)CO)co3)ccc2s1 | 4.01%
COc1ccc(CNC(=O)CNc2cc3c(cc2Cl)OCCCO3)cc1 | 3.25%
COCC(=O)N1CCC(C(=O)Nc2ccc(S(N)(=O)=O)cc2)CC1 | -1.47%
O=C1[C@H]2CN(Cc3ccccc3)C[C@H]2CN1c1cncnc1 | -4.53%
COc1c(CNCC(=O)N2CCN(C)CC2)c(C(C)C)nn1C | 7.45%
CC(Cc1c(F)cccc1F)NC(=O)CSCC(N)=O (stereo not drawn) | -6.37%
Cc1cc(CNC(=O)Nc2cccc(COCCOC(C)C)c2)no1 | 11%
CN1C[C@@H](COCC2CC2)[C@H]2CCN(Cc3ccco3)CC[C@H]2C1=O | -4.6%
COc1ccc(Oc2nccc3occc23)cc1CN1CCCC1 | -24.6%
CCc1nccn1CCC(=O)N1CCN(c2ccccc2C)CC1C (stereo not drawn) | 11%
CN(CCCn1cnc2c(N)ncnc21)Cc1ccccc1 | -4.87%
N#Cc1ccc(NCCCN2C(=O)COc3ccccc32)nc1 | 11%
O=C(c1cocn1)N1C[C@H]2CCC[C@@]2(COCc2cccnc2)C1 | 7.35%
Cc1nn(C)c(N(C)C)c1CNCc1ccc(N(C)C)nc1 | -1.24%
COC(=O)CC(NC(=O)c1cccc(N2CCCC2=O)c1)c1cccs1 (stereo not drawn) | -51.4%
CC(C)(C)CC(=O)NCC1CCCS1 (stereo not drawn) | 11.2%
COCc1ncc(-c2nccn2CCn2cnnc2)cn1 | 4.6%

SMILES | cytotoxicity at 10 µM
Cc1nc(NS(=O)(=O)c2ccc(C)c(Br)c2)no1 | 11.2%
CC(=O)N1[C@H](Cn2cncn2)C[C@@H]2CN(C(=O)c3ccoc3)CC[C@@H]21 | -3.42%
Cn1nc(C(=O)NCCc2ccc(OC3CCCC3)cc2)ccc1=O | -2.61%
CCN(CC)C(=O)c1nnsc1-c1ccc(C)cc1 | 3.14%
COc1ccc(C(=O)NCC(c2cccn2C)N2CCCC2)c(OC)c1 (stereo not drawn) | 1.31%
COc1cccc(C(=O)N2CCN(C(=O)CCCn3ccnc3)CC2)c1 | 3.82%
Oc1cc(-c2nccs2)nc(C2CCN(Cc3cccs3)CC2)n1 | 16.7%
CCN1CCN(c2ccc(CNC(=O)c3ccccc3F)cn2)CC1 | -16.4%
CN1CCN(c2nccc(-c3cncnc3C3CCCCC3)n2)CC1 | -4.33%
c1cnc(N2CCCC3(COCCN(c4nncs4)C3)C2)cn1 (stereo not drawn) | 1.77%
COc1ccc(CN2CC[C@H]3O[C@@H](C(=O)NCC4CC4)CC[C@H]32)cc1 | 7.31%
COc1ccc(CC(=O)N2CC[C@@H]3[C@H](CC2)N(C)CCS3(=O)=O)cc1 | -104%
O=S(=O)(Nc1cnc(N2CCOCC2)nc1)c1ccc(C(F)(F)F)cc1 | -2.73%
COCCCN(C)S(=O)(=O)c1ccc(Cl)cc1C#N | -38%
CCOc1cccc(COC(=O)c2cc(C)on2)n1 | -5.08%
Cn1cc(-c2nc(CN3CCc4c(ncn4C4CC4)C3)cs2)cn1 | -17.6%
c1ccc(-c2noc(CCCN3CCCC3Cn3cccn3)n2)cc1 (stereo not drawn) | -13%
CCn1nc(C)cc1C(=O)N1C[C@@H]2C[C@@H](C)O[C@@H]2C1 | 5.53%
O=C(NC1CCCC1)c1nc2c(o1)CN(CCO)C2 | 13.2%
COCCO[C@H]1CCN(C(=O)c2ccc[nH]2)[C@H]1Cc1ccncc1 | -5.46%
